This is an account of results in paper PMC11128822 (Heliyon, 2024).

Read-outs that look alike come from different tables or passages of the source.

Data set [1] deals with COVID-19. As to conditions: PANORAMIC trial, cited from earlier work.
For data set [2], the system named is SARS-CoV-2. The data set is classed as in vivo, Syrian hamsters. As to conditions: 150, 300, 400 mg/kg/day BID, from D0, D3.
The subject of the next data set is cytokines in lungs. The experiment in a line: Expression level of seven cytokines in lungs. The data set is classed as in vivo, Syrian hamsters. Conditions: 300 mg/kg/day BID from D0, D5.
Data set [3] concerns SARS-CoV-2 genome. The experiment in a line: Sequence analysis of the full-length viral genome in HAE supernatants. The data set is classed as cell-based, human.
The subject of data set [4] is SARS-CoV-2. The data set is classed as in vivo, Syrian hamsters. As to conditions: for reduction of lung infectious viral titers vs untreated: 300 mg/kg/day BID oral, D3.
Data set [5] relates to SARS-CoV-2. The experiment in a line: microbe, parasite or virus in culture. The data set is classed as cell-based, human. Conditions: for viral infectious titres at the apical side of HAE vs virus control: D2 to D4.
Data set [6] concerns SARS-CoV-2. The experiment in a line: Lung histology of infected hamsters. It counts as in vivo, Syrian hamsters. In a few lines:
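Infected hamsters were dosed every 12 h from the time of infection. MOV was given by oral gavage under isoflurane in water with 10 % PEG400 and 2.5 % Kolliphor EL. FAV was given intraperitoneally to awake animals. Euthanasia was on D5. Lungs were collected after intratracheal instillation of 4 % formaldehyde, fixed 72 h at room temperature and paraffin-embedded. Lesions were graded semi-quantitatively (up to 4 = severe), and scores were summed.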

Data set [7] deals with SARS-CoV-2. The data set is classed as cell-based, human. As to conditions: D2 to D4.
In data set [8] the test system is SARS-CoV-2 genome. The data set is classed as in vivo, Syrian hamsters. As to conditions: hamster lungs.
For data set [9], the system named is COVID-19. Conditions: phase 3 MOVE OUT trial; cited from earlier work.
Data set [10] concerns SARS-CoV-2. It counts as in vivo, Syrian hamsters.
A short description of data set [11]: Molnupiravir pharmacokinetics: NHC trough concentration in plasma and lung. The data set is classed as in vivo, Syrian hamsters. In a few lines: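 MOV was given by oral gavage every 12 h, with the first dose at infection (D0), 12 h before (D-1) or 12 h after (D1). Hamsters were euthanised 15 h after the last dose on D3, giving trough values. Samples were EDTA plasma and lung lobes homogenised in 0.9 % NaCl. NHC was extracted with acetonitrile and quantified by UPLC-MS/MS (LLOQ 5 ng/mL). The partition coefficient was the lung:plasma concentration ratio.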

In general, IC50 refers to the concentration needed to halve the response being measured. Read a low IC50 as greater potency. Regarding `CC(C)C(=O)OC[C@H]1O[C@@H](n2ccc(NO)nc2=O)[C@H](O)[C@@H]1O` [MOV, molnupiravir], in the data set with COVID-19 [1], the time to recovery entry was “reduced time to recovery”. Moreover, the viral load entry with COVID-19 [1] is on record as “reduced viral load”. Further, the “reduction in the risk of hospitalisation or death” value in the data set with COVID-19 [1] (vaccinated patients) is listed as “no reduction”. Moreover, the “RNA viral yields in nasal washes vs untreated animals” value in the data set with SARS-CoV-2 [2] is reported as “no significant differences”. For the same molecule, in the data set on cytokines in lungs, the “expression of IL10 in lungs vs vehicle group” value was “reduction was not significant”. The “expression of TNF in lungs vs vehicle group” value in the data set with cytokines in lungs is “reduction was not significant”. The “expression of cytokine CCl5 in lungs vs vehicle group” value in the data set on cytokines in lungs is given as “significantly decrease”. In the data set with cytokines in lungs, the “expression of cytokine CxCl10 in lungs vs vehicle group” value is reported as “significantly decrease”. In addition, the “average number of MVs per genome” value is 20 with SARS-CoV-2 genome [3] (0.3 μM), 88 with SARS-CoV-2 genome [3] (1 μM) and 18.3 in the data set on SARS-CoV-2 genome [3] (3 μM). The entries for the “mean frequency of transition-type MVs” value with SARS-CoV-2 genome [3] (0.3 μM), with SARS-CoV-2 genome [3] (1 μM) and with SARS-CoV-2 genome [3] (3 μM) were 0.81, 0.97 and 0.89, respectively. The “increase of type C to U-MVs, exposed vs non-exposed HAE” value in the data set on SARS-CoV-2 genome [3] (pooled analysis) is on record as “significance found”. Moreover, the “infectious titers in clarified lung homogenates vs untreated animals” value in the data set on SARS-CoV-2 [4] (150, 300 and 400 mg/kg/day BID oral, from D0, lungs at D3) was “significantly lower”. In the data set on SARS-CoV-2 [4] (dose assessment experiment, 150-400 mg/kg/day BID), the “lung particle-to-infectious unit ratio vs untreated” value is reported as “No significant differences”. Further, the “reduction of lung infectious viral titers vs untreated” value is 1.03 log10 with SARS-CoV-2 [4] (pre-emptive (D0)) and 1.12 log10 with SARS-CoV-2 [4] (preventive (D-1)). The “lung particles to infectious unit ratio vs control” value with SARS-CoV-2 [4] (preventive (D-1), 300 mg/kg/day BID) is on record as “significant elevation”. Besides, the “viral infectious titres at the apical side of HAE vs virus control” value was “significant decrease in infectious titres was observed only at D3” in the data set on SARS-CoV-2 [5] (0.3 μM), “Significant decrease” in the data set on SARS-CoV-2 [5] (1 μM) and “Significant decrease” with SARS-CoV-2 [5] (3 μM). The molecule further returned an IC50 with SARS-CoV-2 [5] (Severe acute respiratory syndrome coronavirus 2, in Homo sapiens) of 1 µM. The “cumulative pathological scores vs untreated group” value with SARS-CoV-2 [6] (MOV 300 mg/kg/day BID from D0, lungs at D5) was “no significant difference”. Besides, the “viral RNA yields at the apical side of HAE vs virus control” value in the data set on SARS-CoV-2 [7] (0.3 μM) is “no significant reduction”; with SARS-CoV-2 [7] (1 μM), “significant reduction was observed at D3 and D4”; with SARS-CoV-2 [7] (3 μM), “significant decrease”. Moreover, the “G to A MVs vs untreated group” value in the data set with SARS-CoV-2 genome [8] (300 mg/kg/day BID) is “significant increase”. The “mean frequency of transitions-type MVs vs untreated” value in the data set with SARS-CoV-2 genome [8] (300 mg/kg/day BID) is reported as “higher in the treated group compared to the untreated group, but not significantly”. For the same molecule, in the data set on SARS-CoV-2 genome [8] (300 mg/kg/day BID), the “number of MVs with a frequency greater than 10 % vs untreated” value is on record as “significant higher number”. The “mean number of MVs per genome” value in the data set on SARS-CoV-2 genome [8] (300 mg/kg/day BID from D0) is listed as 29.5. Besides, in the data set with COVID-19 [9], the “efficacy in reducing the risk of hospitalisation or death” value was “modest efficacy”. Moreover, the “viral RNA yields in lungs vs control group” value in the data set on SARS-CoV-2 [10] (300 mg/kg/day BID, three treated groups (D-1, D0, D1)) was “did not differ significantly”. Also, the “viral RNA yields in lungs vs untreated animals” value with SARS-CoV-2 [10] (150 or 400 mg/kg/day BID oral, from D0, D3) is listed as “significant lower”.

As to `O=c1nc(NO)ccn1[C@@H]1O[C@H](CO)[C@@H](O)[C@H]1O` [NHC, β-D N4-hydroxycytidine], in [11] (15 h after last intake), the “NHC concentration in lung, 400 mg/kg/day BID compared to 150 mg/kg/day BID” value is given as “significantly higher”. For the same molecule, in [11] (15 h after last intake, MOV 150, 300, 400 mg/kg/day BID oral), the “NHC plasma trough concentrations” value is on record as “comparable between doses”. In addition, the “lung and plasma NHC trough concentrations between treatment strategies” value in data set [11] (MOV 300 mg/kg/day BID from D-1, D0 or D1) is “no difference”. The “Lung partition coefficients (ratio of lung over plasma concentrations)” value in data set [11] (dose assessment experiment, all doses) is listed as “above 1”. Further, the pulmonary partition coefficient entry in data set [11] (therapeutic strategies experiment, 300 mg/kg/day BID) was “above 1”.

With `CCC(CC)COC(=O)[C@H](C)N[P@](=O)(OC[C@H]1O[C@@](C#N)(c2ccc3c(N)ncnn23)[C@H](O)[C@@H]1O)Oc1ccccc1` [RDV, Remdesivir], the “infectious titres in HAE” value with SARS-CoV-2 [5] (10 μM, positive control) is “significantly reduced”.

As for `NC(=O)c1nc(F)c[nH]c1=O` [FAV, Favipiravir], the “cumulative pathological scores vs untreated group” value in the data set on SARS-CoV-2 [6] (FAV intraperitoneally 925 mg/kg/day BID, lungs at D5) is “significantly different score”.
